Measured values published in ChEMBL document CHEMBL2177095, “Discovery of selective and potent inhibitors of gram-positive bacterial thymidylate kinase (TMK)” (J Med Chem, 2012).
Values after ≈ are worked out from the molar mass of the structure shown.

What was measured:
[1] = Inhibition of Streptococcus pneumoniae thymidylate kinase assessed as effect on conversion of dTDP to dTMP by luciferin/luciferase reporter gene based assay
[2] = Inhibition of Staphylococcus aureus thymidylate kinase assessed as effect on conversion of dTDP to dTMP by luciferin/luciferase reporter gene based assay
Candida albicans = assay: Toxicity against Candida albicans; assay type: organism-based
Thymidylate kinase = molecular target: T1, Thymidylate kinase (Homo sapiens, UniProt P23919); assay: Inhibition of human thymidylate kinase assessed as effect on ATP production by Escherichia coli DdlA and Malachite green reagent based assay
T1 sequence (P23919 whole entry): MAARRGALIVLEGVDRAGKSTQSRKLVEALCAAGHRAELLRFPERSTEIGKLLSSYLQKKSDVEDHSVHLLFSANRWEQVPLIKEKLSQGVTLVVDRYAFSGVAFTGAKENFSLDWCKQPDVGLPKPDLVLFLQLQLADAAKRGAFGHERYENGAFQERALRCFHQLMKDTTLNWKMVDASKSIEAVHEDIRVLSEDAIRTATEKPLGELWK

[3] = Partition coefficient, log D of the compound at pH 7.4 by shake flask method; conditions: octanol/water
Streptococcus pneumoniae = assay: Antimicrobial activity against Streptococcus pneumoniae by broth microdilution method; assay type: functional
In short: (§1)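 Test organisms were strains from the AstraZeneca collection.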

[4] = Toxicity against human A549 cells; assay type: cell-based; conditions: read-out: MIC
Staphylococcus aureus [5] = assay: Antimicrobial activity against methicillin and quinolone-resistant Staphylococcus aureus by broth microdilution method; assay type: functional
In short: (§2)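 MICs were determined against bacterial strains from the AstraZeneca collection. For S. aureus, MSQS means methicillin- and quinolone-sensitive, and MRQR means methicillin- and quinolone-resistant.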

Staphylococcus aureus [6] = assay: Antimicrobial activity against methicillin and quinolone-sensitive Staphylococcus aureus by broth microdilution method; assay type: functional; in short: as §2
Staphylococcus aureus [7] = assay: Antimicrobial activity against Staphylococcus aureus infected in mouse thigh infection model assessed as compound dose causing microbial infection stasis administered as single dose; assay type: functional, Thigh muscle
Enterococcus faecalis = assay: Antimicrobial activity against vancomycin-resistant Enterococcus faecalis by broth microdilution method; assay type: functional; in short: as §2
Enterococcus faecium = assay: Antimicrobial activity against linezolid-resistant Enterococcus faecium by broth microdilution method; assay type: functional; in short: as §2
[8] = test system: Staphylococcus epidermidis; assay: Antimicrobial activity against Staphylococcus epidermidis by broth microdilution method; assay type: functional; in short: as §1
Streptococcus pyogenes = assay: Antimicrobial activity against Streptococcus pyogenes by broth microdilution method; assay type: functional; in short: as §1
[9] = Toxicity in Staphylococcus aureus infected mouse thigh infection model assessed as incidence of adverse events; assay type: organism-based, Thigh muscle; conditions: in vivo

Row | SMILES | IC50 [1] [nM] | IC50 [2] [nM] | MIC (Candida albicans) [µg/mL] | IC50 (Thymidylate kinase) [µM] | logD [3] | MIC (Streptococcus pneumoniae) [µg/mL] | MCC [4] [µg/mL] | MIC (Staphylococcus aureus [5]) [µg/mL] | MIC (Staphylococcus aureus [6]) [µg/mL] | Activity (Staphylococcus aureus [7]) [mg/kg] | MIC (Enterococcus faecalis) [µg/mL] | MIC (Enterococcus faecium) [µg/mL] | MIC [8] [µg/mL] | MIC (Streptococcus pyogenes) [µg/mL] | NOAEL [9] [mg/kg/day]
1 | Cc1ccc(Oc2cccc(CN3CCC[C@H](n4cc(C)c(=O)[nH]c4=O)C3)c2)cc1Cl | 1000 | 1900 | – | – | – | – | – | – | – | – | – | – | – | – | –
2 | Cc1cn([C@H]2CCCN([C@H](C)c3ccc(C(=O)O)c(Oc4cccc(Cl)c4)c3)C2)c(=O)[nH]c1=O | 0.3 | 2.5 | > 64 | 150 | -0.26 | 0.1 (≈ 0.207 µM) | > 64 | 8 (≈ 16.5 µM) | 4 (≈ 8.27 µM) | – | – | – | – | – | –
3 | Cc1cn([C@H]2CCCN([C@@H](C)c3ccc(C(=O)O)c(Oc4cccc(Cl)c4)c3)C2)c(=O)[nH]c1=O | 1 | 29.3 | – | – | -0.3 | 0.25 (≈ 0.517 µM) | – | 8 (≈ 16.5 µM) | 8 (≈ 16.5 µM) | – | – | – | – | – | –
4 | CC[C@@H](c1ccc(C(=O)O)c(Oc2cccc(Cl)c2)c1)N1CCC[C@H](n2cc(C)c(=O)[nH]c2=O)C1 | 3 | 18.3 | – | – | 0.2 | 0.25 (≈ 0.502 µM) | – | 4 (≈ 8.03 µM) | 2 (≈ 4.02 µM) | – | – | – | – | – | –
5 | CCC[C@H](c1ccc(C(=O)O)c(Oc2cccc(Cl)c2)c1)N1CCC[C@H](n2cc(C)c(=O)[nH]c2=O)C1 | 0.3 | 8.3 | > 64 | 150 | – | 0.05 (≈ 0.0977 µM) | > 64 | 1 (≈ 1.95 µM) | 1 (≈ 1.95 µM) | – | – | – | – | – | –
6 | CCC[C@@H](c1ccc(C(=O)O)c(Oc2cccc(Cl)c2)c1)N1CCC[C@H](n2cc(C)c(=O)[nH]c2=O)C1 | 0.6 | 18 | – | – | – | 0.1 (≈ 0.195 µM) | – | 4 (≈ 7.81 µM) | 4 (≈ 7.81 µM) | – | – | – | – | – | –
7 | Cc1cn([C@H]2CCCN([C@H](CC(C)C)c3ccc(C(=O)O)c(Oc4cccc(Cl)c4)c3)C2)c(=O)[nH]c1=O | < 0.2 | – | – | – | 0.9 | 0.03 (≈ 0.057 µM) | – | 1 (≈ 1.9 µM) | 1 (≈ 1.9 µM) | – | – | – | – | – | –
8 | Cc1cn([C@H]2CCCN([C@@H](CC(C)C)c3ccc(C(=O)O)c(Oc4cccc(Cl)c4)c3)C2)c(=O)[nH]c1=O | 0.6 | 13.5 | – | – | 0.9 | 0.05 (≈ 0.0951 µM) | – | 2 (≈ 3.8 µM) | 2 (≈ 3.8 µM) | – | – | – | – | – | –
9 | Cc1cn([C@H]2CCCN([C@H](CC(C)(C)C)c3ccc(C(=O)O)c(Oc4cccc(Br)c4)c3)C2)c(=O)[nH]c1=O | 0.2 | 0.8 | > 64 | 62 | 1.1 | 0.02 (≈ 0.0342 µM) | > 64 | 0.25 (≈ 0.428 µM) | 0.25 (≈ 0.428 µM) | 150 | 1 (≈ 1.71 µM) | 0.25 (≈ 0.428 µM) | 2 (≈ 3.42 µM) | 0.08 (≈ 0.137 µM) | 800
10 | Cc1cn([C@H]2CCCN([C@@H](CC(C)(C)C)c3ccc(C(=O)O)c(Oc4cccc(Br)c4)c3)C2)c(=O)[nH]c1=O | 0.6 | 2.8 | – | – | 1.2 | 0.03 (≈ 0.0513 µM) | – | 1 (≈ 1.71 µM) | 2 (≈ 3.42 µM) | – | – | – | – | – | –
11 | CCC(C)(C)C[C@H](c1ccc(C(=O)O)c(Oc2cccc(Cl)c2)c1)N1CCC[C@H](n2cc(C)c(=O)[nH]c2=O)C1 | 0.3 | 1 | > 64 | 43.4 | 1.4 | 0.05 (≈ 0.0902 µM) | > 64 | 0.1 (≈ 0.18 µM) | 0.25 (≈ 0.451 µM) | – | – | – | – | – | –
12 | CCC(CC)C[C@H](c1ccc(C(=O)O)c(Oc2cccc(Cl)c2)c1)N1CCC[C@H](n2cc(C)c(=O)[nH]c2=O)C1 | 0.1 | < 3 | – | – | 1.7 | 0.02 (≈ 0.0361 µM) | – | 0.1 (≈ 0.18 µM) | 0.25 (≈ 0.451 µM) | – | – | – | – | – | –
13 | CCCCC[C@H](c1ccc(C(=O)O)c(Oc2cccc(Br)c2)c1)N1CCC[C@H](n2cc(C)c(=O)[nH]c2=O)C1 | < 0.1 | 0.5 | > 64 | 32 | 1.1 | 0.01 (≈ 0.0171 µM) | > 64 | 0.1 (≈ 0.171 µM) | 0.25 (≈ 0.428 µM) | – | 0.06 (≈ 0.103 µM) | 0.25 (≈ 0.428 µM) | 0.5 (≈ 0.855 µM) | 0.04 (≈ 0.0684 µM) | –
14 | CCC(C)(CC)C[C@H](c1ccc(C(=O)O)c(Oc2cccc(Br)c2)c1)N1CCC[C@H](n2cc(C)c(=O)[nH]c2=O)C1 | 0.3 | 1.3 | – | – | 2 | 0.03 (≈ 0.049 µM) | – | 0.03 (≈ 0.049 µM) | 0.1 (≈ 0.163 µM) | – | – | – | – | – | –
15 | CCCC(C)(C)C[C@H](c1ccc(C(=O)O)c(Oc2cccc(Cl)c2)c1)N1CCC[C@H](n2cc(C)c(=O)[nH]c2=O)C1 | 0.3 | 0.7 | – | – | 2 | 0.06 (≈ 0.106 µM) | – | 0.06 (≈ 0.106 µM) | 0.25 (≈ 0.44 µM) | – | – | – | – | – | –
16 | Cc1cn([C@H]2CCCN([C@H](CC3CCCCC3)c3ccc(C(=O)O)c(Oc4cccc(Cl)c4)c3)C2)c(=O)[nH]c1=O | < 0.1 | 0.7 | – | – | – | 0.01 (≈ 0.0177 µM) | – | 0.1 (≈ 0.177 µM) | 0.25 (≈ 0.442 µM) | – | – | – | – | – | –
17 | Cc1cn([C@H]2CCCN([C@H](CC3CCOCC3)c3ccc(C(=O)O)c(Oc4cccc(Cl)c4)c3)C2)c(=O)[nH]c1=O | < 0.1 | 1.6 | – | – | -0.25 | 0.1 (≈ 0.176 µM) | – | 8 (≈ 14.1 µM) | 16 (≈ 28.2 µM) | – | – | – | – | – | –
18 | Cc1cn([C@H]2CCCN([C@H](CC34CC5CC(CC(C5)C3)C4)c3ccc(C(=O)O)c(Oc4cccc(Br)c4)c3)C2)c(=O)[nH]c1=O | 0.1 | 1.1 | – | – | 2.5 | 0.03 (≈ 0.0453 µM) | – | 0.1 (≈ 0.151 µM) | 0.25 (≈ 0.377 µM) | – | – | – | – | – | –
19 | Cc1cccc(Oc2cccc(CN3CCC[C@H](n4cc(C)c(=O)[nH]c4=O)C3)c2)c1 | 300 | 2700 | – | – | – | – | – | – | – | – | – | – | – | – | –
